# Bioassay records deposited in PubChem BioAssay by several laboratories.
# An excerpt weighted towards active compounds, which were near 4.1% of everything screened.
# Cl transport mod = KCC2 (human) Cl- transport modulation; Q9H2X9; KCC2 cells, thallium flux FluoZin-2 fluorescence; B-score of Tl+ flux slope (higher = more flux/activation; lower = inhibition) at 10 µM; hit rate 2.2% among 190,000; AID 1456;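 active = thallium flux slope and its plate-corrected score both differing from the plate sample mean at a set confidence after two filtering rounds, in either direction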;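 also: slope of fluorescence scaled to starting intensity during 10 to 20 s after thallium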
# hERG protect = hERG (human) protection from proarrhythmic block. Q12809. CHO-hERG, FluxOR thallium flux, dofetilide IC70 present. activation (rescue from dofetilide block), less the hit threshold, % at 10 µM. hit rate 0.51% among 310,000;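 active = activation above the mean of controls blocked by dofetilide plus 5 SD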;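 also: thallium influx through hERG after potassium depolarization seen as dye fluorescence rise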
# KCNQ1 block = blocks the human KCNQ1 potassium channel; P51787; CHO-K1 KCNQ1, FluxOR thallium flux fluorescence; stronger effect = higher value; B-score at 10 µM; hit rate 1.3% among 310,000; AID 2642;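 active = compounds whose thallium flux B-score, printed positive for inhibition, exceeds three library SD while starting fluorescence stays within three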;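 also: channel opened by potassium depolarization with thallium stimulus after 20 min compound exposure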
# KCNQ1 pot = potentiates or activates the human KCNQ1 potassium channel | P51787 | CHO-K1 KCNQ1, thallium flux FluxOR fluorescence; stronger effect = higher value | B-score at 10 µM | hit rate 0.35% among 310,000;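 active = fluorescence ratio B-score, a plate-corrected score, at least three library SD, with initial intensity B-score within 5 SD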
#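 Assay system: CHO-K1 cells stably expressing KCNQ1; Medium: assay buffer with matched DMSO; Also added: K+/Tl+ depolarizing stimulus; Dosing: single dose; Timing: dye 90 min, compound 20 min, room temperature; Measured by: kinetic FluxOR thallium fluorescence, 10-s 1-Hz baseline, 110-s post-stimulus read; Read-out: peak-minus-minimum fluorescence over initial fluorescence, negative-control normalized, B-scored.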
# KCNK3 block = human KCNK3 channel inhibition, primary screen; O14649; CHO-KCNK3 thallium flux, FluxOR fluorescence; stronger effect = lower value; B-score at 10 µM; hit rate 0.84% among 340,000; AID 602410;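 active = B-score under library mean minus 4 SD, starting fluorescence ratio at most library mean plus 5 SD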;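 also: more negative B-score means stronger inhibition of thallium flux through KCNK3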
# KCNK9 inh = blocks the human KCNK9 two-pore domain potassium channel; hit rate 1.2% among 310,000; B-score at 10 µM; AID 488922; HEK293 KCNK9, FluxOR thallium flux fluorescence; stronger effect = lower value;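 active = ratio B-score over 3 SD below the library mean, with starting fluorescence within 5 SD of its mean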;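 also: negative B-score means less thallium flux so channel inhibition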
# KCC2 sec1 = confirmation of human KCC2 transport modulators. shares compounds with Cl transport mod. HEK293-KCC2, thallium flux, FluoZin2 fluorescence; stronger effect = higher value. normalised thallium flux (F/F0 slope) at 10 µM. hit rate 15% among 3,700. AID 1713;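 active = thallium flux slope above the same plate's solvent-only control mean plus 3 SD; inconclusive = the two replicate wells disagree; inactive = no significant difference from solvent-only control wells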
# KCC2 bumet counter = thallium flux despite bumetanide block in KCC2 cells, secondary assay 3; AID 1714; hit rate 49% among 3,700; HEK293-KCC2 + bumetanide/ouabain, thallium flux FluoZin2; stronger effect = higher value; shares compounds with Cl transport mod; normalized thallium flux at 10 µM;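 active = thallium entry rate above the same plate's blocked-transporter control wells by more than 3 SD; inconclusive = the two repeat wells disagree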;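 also: raw slope of fluorescence over initial fluorescence between 10 and 20 s after thallium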
# KCC2 sec2 = KCC2 (human) modulation, second secondary assay; AID 1715; hit rate 23% among 3,700; normalized thallium flux at 10 µM; shares compounds with Cl transport mod; HEK293-KCC2, thallium flux FluoZin2 fluorescence; actives lie on both sides; F/F0 rise rate, 10–20 s post-thallium;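 active = thallium flux slope more than 3 SD above or below the plate's solvent-only control mean, mostly below; inconclusive = the two repeat wells disagreed; inactive = no significant shift from solvent-only controls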;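 also: raw slope with 0.1% DMSO as baseline and bumetanide as block control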
# HEK counter1 = counter-screen for KCC2 modulators: effect in parental HEK293 cells. shares compounds with Cl transport mod. thallium flux FluoZin2, ouabain; baseline-ratio fluorescence slope, 10–20 s after thallium. thallium flux rate (normalised fluorescence) at 10 µM. hit rate 46% among 3,700. AID 1716;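 active = thallium flux rate significantly above the same plate's solvent-only control wells, beyond their mean plus 3 SD; inconclusive = the two replicate wells gave conflicting results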
# KCC2 ouabain = modulates human KCC2 on retest with ouabain. shares compounds with Cl transport mod. HEK293-KCC2, thallium flux FluoZin2 fluorescence; bidirectional: low = inhibitor, high = activator. raw Tl+ flux slope (below DMSO = inhibition, above = activation) at 10 µM. hit rate 48% among 3,700. AID 1717;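 active = thallium flux slope beyond 3 SD from same-plate DMSO control mean in most replicates, usually higher, sometimes lower; inconclusive = repeat tests gave conflicting results; inactive = no significant difference from controls in most replicates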;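 also: slope of initial-normalized fluorescence between seconds 10 and 20 after thallium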
# HEK293 Tl flux2 = parental HEK flux effect, counter-screen 2. hit rate 33% among 3,700. thallium flux slope at 10 µM. HEK293 parental, thallium flux FluoZin-2 fluorescence slope. shares compounds with Cl transport mod;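 active = thallium flux slope above the same plate's solvent-control mean plus 3 SD in both duplicate wells; inconclusive = duplicate wells that disagreed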;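 also: run without ouabain in cells lacking the KCC2 cotransporter; slope of fluorescence scaled to its starting value between 10 and 20 s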
# The depositor's hits bear a star; i = inactive; ? = inconclusive; . = no result shown.
SMILES,Cl transport mod,hERG protect,KCNQ1 block,KCNQ1 pot,KCNK3 block,KCNK9 inh,KCC2 sec1,KCC2 bumet counter,KCC2 sec2,HEK counter1,KCC2 ouabain,HEK293 Tl flux2
CC1CC1c1ccc(/C=C(\C#N)C(=O)Nc2ccccc2Cl)o1 (stereo not drawn),0.694,-12.8,i,i,i,i,.,.,.,.,.,.
C/C(Cl)=C\Cn1c(O)c(N=NC(N)=S)c2ccccc21,42.1*,14.5*,i,i,i,i,?,0.0597*,0.0619*,0.0473*,0.0581*,0.0448*
CC(=O)N(CCO)Cc1cc2cc(C)cc(C)c2[nH]c1=O,0.0914,1.1,i,i,i,i,.,.,.,.,.,.
CCOC(=O)c1cn(CC)c2cc(N3CCSCC3)c(F)cc2c1=O,8.04*,-3.4,i,i,i,i,0.00647,0.00405,0.0319,0.00747,0.0187,0.00998
COc1ccc2nc(NC(=O)CSc3nnc(-c4ccoc4C)n3C)sc2c1,-3.79*,-12.1,i,i,i,i,0.00737,?,0.0321,0.00426,0.0152*,0.0113
CCCCOC(=O)c1ccc(NC(C)=O)cc1,0.603,-9.3,i,i,i,i,.,.,.,.,.,.
O=C(NNc1ccccc1)Nc1cc(Cl)ccc1Cl,.,.,.,.,i,.,.,.,.,.,.,.
Cc1cccc(N2CCN(C(=S)NCc3ccco3)CC2)c1C,-1.66,-7.8,i,i,i,i,.,.,.,.,.,.
COc1ccc(-c2noc(=O)n2CC(=O)N2CCC(Cc3ccccc3)CC2)cc1,-4.73*,-11.3,i,i,i,i,0.00622,0.00326*,0.0226*,0.00521*,0.0131*,0.00751*
CCCn1c(SCC(=O)N2c3ccccc3CC2C)nnc1-c1ccco1 (stereo not drawn),-4.81*,-6.5,i,i,i,i,0.00827,0.00435,0.0349,?,0.0178*,0.00939
COC(=O)C(NS(C)(=O)=O)(c1c(C)[nH]c2ccccc12)C(F)(F)F (stereo not drawn),-4.42*,-15.1,i,i,i,i,0.0069,?,0.0275,0.00827,0.0186,0.0107
COc1ccc(N(Cc2cc3cccc(C)c3[nH]c2=O)S(=O)(=O)c2ccc(OC)cc2)cc1,.,-4.2,i,i,i,i,.,.,.,.,.,.
O=[N+]([O-])c1ccc(NC2CCN(Cc3ccccc3)CC2)c([N+](=O)[O-])c1,-5.2*,-14.0,i,i,i,i,0.00599,0.00464,0.0222*,0.00731,?,0.0111
Cc1nc(SCC(=O)Nc2cc(C(N)=O)cc(C(N)=O)c2)c2c(C)c(C)sc2n1,37.9*,-5.7,i,i,i,i,?,0.0423*,0.0401,0.0522*,0.0451*,0.022*
CCOC(=O)c1c(C)[nH]c(N=Nc2ccccc2)c1C,5.25*,-10.3,i,i,i,i,0.0103,0.00975*,0.0358,0.00913*,?,?
C/C(CCc1ccc2c(c1)OCO2)=N\N=C(/N)SC1CC(=O)N(c2ccc(Cl)cc2)C1=O (stereo not drawn),-0.752,-5.1,i,i,i,i,.,.,.,.,.,.
NS(=O)(=O)c1ccc(CCNC(=O)CSc2ccc([N+](=O)[O-])cc2)cc1,.,-8.7,i,i,i,i,.,.,.,.,.,.
Cc1cc(C)c(S(=O)(=O)/N=C2/C=C(SCC(=O)O)C(=O)c3ccccc32)cc1C,-4.2*,.,.,.,i,.,0.00613,0.00699*,?,0.00715,0.0185,0.0112
CCn1c(COc2ccc(Cl)cc2)nnc1SCC(=O)Nc1ccc2c(c1)OCO2,.,-4.3,i,i,i,i,.,.,.,.,.,.
CCN1CCN(CCOc2ccccc2OCc2ccccc2)CC1,0.179,-9.8,i,i,i,i,.,.,.,.,.,.
CCOC(=O)C1(Cc2cccc(OC)c2)CCCN(S(=O)(=O)N(C)C)C1 (stereo not drawn),.,-4.5,i,i,i,i,.,.,.,.,.,.
CCC1(C)Cc2ccccc2-c2[nH]c(=S)[nH]c(=O)c21 (stereo not drawn),.,-8.2,i,i,i,i,.,.,.,.,.,.
COc1nc(SCC(=O)Nc2ccccc2Cl)nc(N(C)C)n1,-0.319,-12.9,i,i,i,i,.,.,.,.,.,.
O=C(CSc1cccc2cccnc12)N1CCCC1,21.6*,-4.6,i,i,i,i,0.0056,0.0325*,0.0292,0.0256*,0.0366*,0.0158*
CCOC(=O)c1sc(NC(=O)c2ccccc2F)c(C(N)=O)c1C,-0.00516,-5.7,i,i,i,i,.,.,.,.,.,.
SMILES,Cl transport mod,hERG protect,KCNQ1 block,KCNQ1 pot,KCNK3 block,KCNK9 inh,KCC2 sec1,KCC2 bumet counter,KCC2 sec2,HEK counter1,KCC2 ouabain,HEK293 Tl flux2
O=C(c1ccco1)N1N=C(c2ccncc2)CC1(O)C(F)(F)F (stereo not drawn),-0.693,-9.3,i,i,i,i,.,.,.,.,.,.
Cn1c(=O)cc(SCC(=O)N2CCN(c3ccccn3)CC2)c2ccccc21,-3.53*,-11.6,i,i,i,i,0.00757,0.00669,0.0313,0.00688,0.0178*,0.00979
COc1ccc(Cn2c(=O)sc3ccccc32)cc1,.,-8.3,i,i,i,i,.,.,.,.,.,.
N#Cc1ccsc1NC(=O)c1ccc(Cl)c([N+](=O)[O-])c1,-5.33*,-15.0,7*,i,i,i,0.00737,0.00477,0.0224*,0.00685,?,0.0092
Cc1c(NC(=O)Nc2cccc(C#N)c2)c(=O)n(-c2ccccc2)n1C,.,-8.8,i,i,i,i,.,.,.,.,.,.
CCOC(=O)Cn1nc(C)c(NC(=O)COc2cccc(Cl)c2)c1C,0.671,-4.4,i,i,i,i,.,.,.,.,.,.
O=C(NC(=S)Nc1cc(C(F)(F)F)ccc1N1CCOCC1)c1ccco1,88.9*,5.7*,i,i,i,i,0.0224*,0.114*,0.0387,?,0.0758*,0.0258*
Fc1cc2[nH]c(=S)[nH]c2cc1Cl,1.45,-6.1,i,i,i,i,.,.,.,.,.,.
